Screens as filed in PubChem BioAssay.
Only some compounds are listed: those with a hit (about 3% of all), similar ones and a draw of the others.
SIRT5 inh: SIRT5 desuccinylase inhibitors, primary screen, biochemical, fluorescence imaging, single point, set 5. NAD-dependent protein deacylase sirtuin-5, mitochondrial (Homo sapiens), Q9NXA8. Purified SirT5, succinyl-peptide AMC, trypsin-coupled fluorescence. inhibition, % at 15 µM. hit rate 1.1% among 330,000; in the data active = inhibition above about 15%
Target sequence (Q9NXA8 whole entry, looked up): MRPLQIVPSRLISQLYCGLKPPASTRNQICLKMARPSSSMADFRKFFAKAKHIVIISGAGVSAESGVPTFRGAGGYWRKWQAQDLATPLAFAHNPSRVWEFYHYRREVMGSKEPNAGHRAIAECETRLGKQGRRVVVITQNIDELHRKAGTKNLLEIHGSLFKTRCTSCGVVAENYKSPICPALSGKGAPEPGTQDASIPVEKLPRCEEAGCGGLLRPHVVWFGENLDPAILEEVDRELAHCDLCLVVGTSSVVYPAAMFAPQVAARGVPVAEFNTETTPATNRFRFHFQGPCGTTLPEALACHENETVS
PGC1a acetyl inh: inhibitors of PGC1a acetylation signal, primary screen, cell-based, U2OS, AlphaScreen, inhibitor mode | AlphaScreen anti-acetyl-lysine; with virally co-expressed GCN5 acetyltransferase | inhibition, % at 15.6 µM | hit rate 0.17% among 350,000 | AID 651687, 2012;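 active = every replicate shows inhibition of at least 40%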
Ecoli rRNA inh: reduced GFP signal of wild-type E. coli, primary screen, bacterial rRNA inhibitor project, GFP/RFP fluorescence, OD600, single point; hit rate 1.6% among 350,000; AID 720706, 2013; E. coli WT GFP vs humanized-ribosome RFP mutants, 24 h; active compounds read low; DMSO median 0, no signal -100; GFP signal change (wild-type ribosome), % (test concentration not listed);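 active = significant combined selectivity score with lowered wild-type GFP, culture density cut under 30%, mutant RFP and density less affected; inactive = any of these conditions unmet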
S100A4 inh HTS: inhibitors of S100A4-myosin IIA peptide binding, primary screen, biochemical, fluorescence polarization, TAMRA-MyoIIA peptide. Protein S100-A4 (Homo sapiens), P26447. inhibition, % at 10.7 µM. hit rate 0.14% among 360,000. AID 652163, 2013;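 active = mean inhibition of at least 70% across replicates, with every replicate also reaching that level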
Target sequence (P26447 whole entry, looked up): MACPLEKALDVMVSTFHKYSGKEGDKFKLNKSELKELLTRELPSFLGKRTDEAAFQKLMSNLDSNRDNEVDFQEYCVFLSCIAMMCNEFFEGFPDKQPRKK
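Test system – S100A4 monomer (human) · Compound – single-point compound testing · Schedule – 5 min incubation before reading · Probe or stimulus – TAMRA-labelled myosin IIA heavy-chain peptide probe, 5 nM · Benchmarks – neutral control DMSO, positive control TFP · Medium – Calcium-containing HEPES buffer, pH 7.2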
Cneo AK release: Cryptococcus neoformans cell lysis inducers, primary screen, AK release luminescence, single concentration; hit rate 0.2% among 360,000; lysis activity, % at 15 µM; C. neoformans lysis, adenylate kinase release luminescence, 4 h; normalised: neutral wells 0, clomiphene wells 100;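 active = mean lysis activity across replicates of at least 80%, whatever share of replicates individually reach that level; inactive = mean lysis activity below 80%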
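Material: C. neoformans cells; Schedule: 4 h static compound exposure, 37 °C, read 1 h post-reagent; Measured by: adenylate kinase release luminescence; Read-out: signal increase indicating cell lysis; Controls: Clomiphene as positive lysis control.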
Statin myotox sup: suppressors of statin myotoxicity in C2C12 myotubes, primary screen, cell-based, single point, plate reader; AID 602340, 2012; hit rate 0.78% among 330,000; rescue of ATP level, % at 7.49 µM; C2C12 myotubes + simvastatin, ATP luminescence, 48 h; scaled: DMSO 0, geranylgeraniol control 100;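 active = mean ATP rescue above about 67%, or every replicate alone reaching that limit, limit read from the data, passing the limit was not always enough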;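 also: myotubes were challenged with 10 µM simvastatin during compound exposure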
Hits are given with their value; i = inactive; nt = no result given.

SMILES | SIRT5 inh | PGC1a acetyl inh | Ecoli rRNA inh | S100A4 inh HTS | Cneo AK release | Statin myotox sup
CC1Cc2nc(SCC(=O)N3CCCC3)n(C)c(=O)c2S1 (stereo not drawn) | i | nt | i | i | i | i
C[C@@H]1CN([C@H](C)CO)C(=O)c2cc(NS(=O)(=O)c3cn(C)cn3)ccc2O[C@@H](C)CCCCO[C@@H]1CN(C)CC1CCCCC1 | i | nt | i | i | i | i
COc1ccc(-c2nn(-c3ccccc3)cc2/C=N/O)cc1 | i | nt | -38 | i | i | i
C[C@H](CO)N1C[C@H](C)[C@@H](CN(C)C(=O)Cc2ccccc2)OCc2ccccc2-c2c(n(C)c3ccccc23)C1=O | 17.6 | i | i | i | i | nt
c1ccc2oc(-c3[nH]ncc3CN(Cc3ccncc3)CC3CCCO3)cc2c1 (stereo not drawn) | i | i | i | i | i | i
CCNC(=O)C[C@@H]1CC[C@H]2[C@@H](COC[C@@H](O)CN2Cc2ccncc2)O1 | nt | i | i | nt | i | i
NS(=O)(=O)c1ccc(F)c(C(=O)O)c1 | 19 | i | i | i | i | i
COc1ccc(/C=C/C(=O)Nc2ccc(-c3nnc4n3CCCCC4)cc2)c(OC)c1 | i | nt | -20.2 | i | nt | nt
CCCC#Cc1ccc2c(c1)O[C@@H](CN(C)S(=O)(=O)c1cccc(OC)c1)[C@@H](C)CN([C@H](C)CO)S2(=O)=O | nt | i | i | nt | nt | i
COc1c(Br)cc([N+](=O)[O-])c(OC)c1C(=O)NC(=O)Nc1c(Cl)cccc1Cl | i | i | -38 | i | i | nt
CCN(CC)S(=O)(=O)c1ccc(Cl)c(C(=O)NCc2ccco2)c1 | i | nt | i | i | nt | nt
Oc1ccc(Br)cc1CNc1ccccn1 | i | i | -16 | i | nt | nt
O=C(C1CCCC1)N1CC2(C1)[C@H](c1ccccc1)[C@H](CO)N2Cc1nccs1 | 18 | nt | i | i | nt | nt
C[C@@H]1CCCCO[C@@H](CN(C)S(=O)(=O)c2ccc(Cl)cc2)[C@@H](C)CN([C@H](C)CO)C(=O)c2cc(NS(C)(=O)=O)ccc2O1 | i | i | i | i | i | i
CCCNC(=O)[C@@H]1[C@@H](CO)[C@@H]2Cn3c(ccc(-c4cccnc4)c3=O)[C@@H]2N1C(=O)c1ccccc1F | i | nt | i | i | i | i
CCC(C)Sc1nc2c(c(=O)[nH]c(=O)n2C)n1Cc1ccc(Cl)cc1 (stereo not drawn) | nt | i | nt | nt | i | 130
CCOC(=O)C1=C(C)NC(SCc2cc(=O)[nH][nH]2)=C(C#N)C1c1cccs1 (stereo not drawn) | 20 | i | i | i | i | i
Cc1noc(C)c1S(=O)(=O)Nc1ccc2c(c1)CC(=O)N([C@H](C)CO)C[C@@H](C)[C@H](CN(C)C(=O)Nc1ccc3c(c1)OCO3)O2 | nt | i | i | nt | i | i
Cc1noc(C)c1S(=O)(=O)Nc1ccc2c(c1)C(=O)N([C@H](C)CO)C[C@H](C)[C@@H](CN(C)S(=O)(=O)c1ccc(Cl)cc1)OCCCC[C@H](C)O2 | i | nt | i | i | i | i
COc1ccc(NC(=O)Cn2nnc(C(=O)Nc3ccc(F)c(Cl)c3)c2N)cc1 | 15 | i | i | i | i | i
C[C@H](CO)N1C[C@H](C)[C@H](CN(C)C(=O)Nc2cccc(F)c2)Oc2ncc(C#CCN(C)C)cc2C1=O | i | i | i | i | 97.3 | i
C[C@@H]1CN([C@@H](C)CO)S(=O)(=O)c2ccc(C#CC3CCCCC3)cc2O[C@@H]1CN(C)Cc1cccnc1 | i | i | i | i | i | i
CC(C)C#Cc1cnc2c(c1)C(=O)N([C@@H](C)CO)C[C@@H](C)[C@H](CN(C)C(=O)Nc1cccc(F)c1)O2 | i | i | i | i | i | i
Cc1cc(C)n(CC(=O)N/N=C/c2cc(Br)cc([N+](=O)[O-])c2O)n1 | i | nt | i | i | nt | nt
